A selection: hits, their analogues and other compounds. The true share with any hit is near 3.9%.
STAT1 inh: STAT1 signaling inhibitors, primary screen, cell-based, HTS, luciferase reporter; NIH 3T3 STAT1-luciferase reporter, IFN-gamma, luminescence; inhibition, % at 5.5 µM; 200,000 tested, 0.35% active; AID 920, 2007;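 active means inhibition above a set limit, the mean inhibition across all tested compounds plus 3 SD, cut at about 34% in these data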
NF-kB neuron act: activators of NF-kB expression in neurons, primary screen, cell-based, HTS. 190,000 tested, 1.6% active. fold change at 12.5 µM. human neuronal cells, NF-kB reporter expression; stronger effect = higher value. AID 1239, 2008; in the data active means fold change above about 3.3
Pf gamet viab: late stage P. falciparum gametocyte viability inhibitors, primary screen, ATP luminescence, HTS; inhibition, % at 10.9 µM; P. falciparum stage V gametocytes, 24 h; AID 743093, 2013; 150,000 tested, 0.065% active;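 active means inhibition above the mean plus 3 SD of compounds within the control limits, set per campaign, cut at about 38% in these data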
STAT3 act-1: IL-6 driven STAT3 reporter potentiators, primary screen, U3A cells, luciferase, luminescence, MLSCN library. IL-6 STAT3-luciferase reporter; 100% = signal with IL-6 EC80 alone. activation (% of control), % at 5.6 µM. 190,000 tested, 0.91% active. AID 871, 2007;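 active means activation above the screen-wide mean of compound activation plus 3 SD, cut at about 130% in these data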
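Test system: Human STAT1-deficient U3A cells with stable STAT3-luciferase reporter | Also added: Interleukin-6, 33 ng/mL | Timing: Compound pre-incubation 1 h before IL-6, then 6 h stimulation at 37 °C | Technique: Luciferase reporter luminescence | Read-out: Percent of IL-6-only median luminescence | Benchmarks: IL-6-only wells as 100% reference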
STAT1 act-1: STAT1 signaling activators, primary screen, cell-based, HTS, luciferase reporter | NIH 3T3 STAT1-luciferase reporter, IFN-gamma, luminescence; 100% = IFN-gamma alone, no compound | activation (% of control), % at 5.5 µM | 200,000 tested, 2.6% active;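 active means activation above the screen-wide mean activation plus 3 SD, cut at about 130% in these data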
APP 5'UTR act: activators of APP 5'UTR luciferase reporter, primary screen, SH-SY5Y cells. SH-SY5Y APP 5'UTR luciferase reporter, luminescence; zero percent = DMSO vehicle wells. 190,000 tested, 1% active. activation, % at 2 µM;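 active means activation above a set limit, based on mean plus 3 SD of controls, cut at about 140% in these data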
STAT3 act-2: STAT3 reporter potentiators, retest of hits, confirmation, U3A cells, luciferase, luminescence; 1,200 tested, 64% active; AID 1267, 2008; IL-6 potentiation; U3A cells lack STAT1; 100 means same as IL-6 alone; potentiation (% of control), % at 5.7 µM; shares compounds with STAT3 act-1;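 active means percent activation of the STAT3 luciferase reporter above a set limit taken from the earlier primary screen, cut at about 130% in these data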
NFkB act 2: NF-kB reporter activators in human cells, counter-screen for STAT3 activator project. shares compounds with STAT3 act-1. NF-kappaB reporter activation. activation (% of control), % at 5.7 µM. 1,200 tested, 11% active. AID 1309, 2008; in the data active means activation above about 120%;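 further: reporter induced by TNF-alpha stimulation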
STAT1 act-2: STAT1 reporter activators, IFN-gamma induced, counter-screen for STAT3 activator project, cell-based, NIH 3T3, luciferase luminescence. activation (% of control), % at 5.7 µM. shares compounds with STAT3 act-1. 1,200 tested, 13% active. NIH 3T3 STAT1-luciferase reporter. AID 1318, 2008;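 active means activation above the solvent-only control well mean plus 3 SD, set per screening run, cut at about 120% in these data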
Hits are given with their value; – = inactive; · = no result given.

SMILES | STAT1 inh | NF-kB neuron act | Pf gamet viab | STAT3 act-1 | STAT1 act-1 | APP 5'UTR act | STAT3 act-2 | NFkB act 2 | STAT1 act-2
Cc1nn(CC(=O)NCc2ccccc2F)c(C)c1[N+](=O)[O-] | – | – | · | – | – | – | · | · | ·
COc1ccc(C(=O)NCc2ccc(-c3nc4ccccc4s3)cc2)cc1OC | – | – | · | – | – | – | · | · | ·
c1ccc(-c2ccccc2OCCOCCN2CCc3ccccc3C2)cc1 | – | – | – | 138 | – | – | – | – | –
COc1ccccc1N=C(C)C1=C(O)CC(c2ccccc2)CC1=O (stereo not given) | – | 3.5 | – | 148 | – | – | – | 140 | –
Cc1ccc(OCCC(=O)OCC(=O)Nc2cc(S(=O)(=O)N(C)C)ccc2C)cc1 | – | – | · | – | – | – | · | · | ·
O=C(N/N=C/c1ccc(Br)cc1)c1ccccc1-n1cccc1 | – | – | · | 148 | – | – | – | – | –
COc1ccc(CN2CCN(S(=O)(=O)c3ccc(C)cc3)CC2)cc1Br | – | – | – | 144 | – | – | 137 | – | –
Clc1cccc(Cl)c1Cn1cnc2c(N3CCCCCC3)ncnc21 | – | – | · | 138 | – | – | 139 | – | –
CC(C)c1ccc(C2C3=C(COC3=O)Nc3cc4c(cc32)OCO4)cc1 (stereo not given) | – | – | · | 151 | – | – | – | 138 | –
CC1=C(C(=O)OC(C)C)C(c2ccc3c(c2)OCO3)NC(=O)N1 (stereo not given) | · | · | – | · | · | · | · | · | ·
Cn1/c(=N/N=C/c2ccc(Cl)c([N+](=O)[O-])c2)sc2ccccc21 | – | – | · | 156 | – | – | 148 | – | –
Cc1ccc(-c2noc(-c3cc4ccccc4oc3=O)n2)cc1 | – | – | · | – | – | – | · | · | ·
CSc1nc(O)c(C2OC(=O)c3ccccc32)c(=O)[nH]1 (stereo not given) | – | – | · | – | – | – | · | · | ·
C=CCOC(=O)C1=C[C@@H](c2ccc(C(F)(F)F)cc2)C[C@@H](OCc2ccc(CO)cc2)O1 | · | · | – | · | · | · | · | · | ·
Clc1cncc(Cl)c1N/N=C/c1ccccc1 | · | · | – | · | · | · | · | · | ·
Cc1ccc(-c2nc3ccccc3o2)cc1NC(=S)NC(=O)c1cccs1 | – | – | · | – | – | – | · | · | ·
C=CCOC(=O)/C(=C/c1cccnc1)NC(=O)c1ccccc1 | · | · | – | · | · | · | · | · | ·
Cc1nc2nc(-c3ccc(Cl)cc3)nn2c(C)c1Cl | – | – | · | 167 | – | – | 164 | – | 124
COc1ccc2cc(-c3csc(-c4cccnc4)n3)ccc2c1 | – | – | – | – | – | – | · | · | ·
O=c1cc(O)c2ccccc2n1Cc1ccccc1F | – | – | – | 138 | – | – | – | – | –
COc1ccccc1/C=C(/CC(=O)NCc1ccc(F)cc1)c1nc2ccccc2s1 | – | – | – | 136 | – | – | – | – | –
Cc1nn(-c2ccccc2)c2sc(C(=O)N3CCOCC3)cc12 | – | – | · | 176.6 | – | – | 188.7 | 128.9 | 135.4
O=C(Cc1csc(Nc2nc(=S)[nH]c3ccccc23)n1)NCc1cccc(Cl)c1 | – | – | · | – | – | – | · | · | ·
CCOc1ccc(OCc2ccc(C(=O)O)o2)cc1 | – | – | · | – | – | – | · | · | ·
O=C(c1ccc(Cl)c(Cl)c1)c1cnc(Nc2ccccc2)s1 | – | – | – | – | – | – | · | · | ·
SMILES | STAT1 inh | NF-kB neuron act | Pf gamet viab | STAT3 act-1 | STAT1 act-1 | APP 5'UTR act | STAT3 act-2 | NFkB act 2 | STAT1 act-2
O=C(C1CC(=O)N(C2CCCCC2)C1)N1CCc2ccccc21 (stereo not given) | – | – | – | 139.4 | – | – | – | – | –
CCOC(=O)c1ccc(S(=O)(=O)N2CCN(C3CCCC3)CC2)cc1 | – | – | – | – | – | – | · | · | ·
CCOC(=O)c1cc2c(C)nn(-c3ccccc3)c2s1 | – | · | · | 148.1 | – | – | – | – | –
COc1cc(OC)cc(-c2nc3ccccc3s2)c1 | – | – | – | 203 | – | – | 180 | 127 | 139
Cc1nn(CC(=O)NCc2cc3ccccc3[nH]2)c(C)c1[N+](=O)[O-] | – | – | – | 138 | – | – | 161 | – | –
Cc1ccc(NC(=O)C(C)N=C2NS(=O)(=O)c3ccccc32)cc1F (stereo not given) | · | · | – | · | · | · | · | · | ·
COc1cc(-c2nnc(CSc3nc4ccccc4s3)o2)cc(OC)c1OC | – | – | · | 136.7 | – | – | – | – | –
CCOC(=O)c1[nH]c2ccccc2c1NC(=S)Nc1cc(C)ccc1C | – | – | · | 155 | – | – | 150 | – | –
O=C(c1ccc(COc2ccccc2Br)cc1)N1CCCCCC1 | – | – | – | – | – | – | · | · | ·
CSc1ccccc1NC(=O)C1CC(c2ccccc2O)=NO1 (stereo not given) | – | – | · | 137 | – | – | – | – | –
N#C/C(=C\c1ccccc1[N+](=O)[O-])c1nc(C2CC2)cs1 | – | – | – | 145.8 | – | – | 154.0 | – | –
COc1ccnc(Nc2ccc(C)c(C)c2)c1C#N | – | – | · | 143 | – | – | – | – | –
CC(C)(C)OC(=O)CNC(=O)c1[nH]cnc1C(=O)NCCCCCNC(=O)OC(C)(C)C | · | · | – | · | · | · | · | · | ·
O=C(Nc1ccccc1)Nc1sccc1-c1nc2ccccc2s1 | · | · | – | · | · | · | · | · | ·
Cc1nc2nc(-c3ccccc3)nn2c(C)c1Cl | – | · | – | 179 | – | – | 169 | 126 | 138
C[C@@H](OC(=O)c1[nH]cnc1C(=O)NCc1ccc(CNC(=O)OC(C)(C)C)cc1)c1ccccc1 | · | · | – | · | · | · | · | · | ·
Cc1[nH]c2ccccc2c1CN1CCc2ccccc2C1 | – | – | · | 158 | – | – | – | – | –
Nc1nc(NCc2ccco2)nn1-c1ccccc1 | – | – | · | 147 | – | – | – | – | –
O=C(Nc1cc(C(F)(F)F)ccc1N1CCOCC1)c1cccs1 | – | – | · | – | – | – | · | · | ·
COc1ccc(C)c2sc(=NC(=O)c3ccccc3)n(C)c12 | – | 3.6 | · | 136 | – | – | 139 | 148 | 182

Screens as filed in PubChem BioAssay.
